Measurements as given in ChEMBL document CHEMBL2203216, “Fluoride enhances the activity of fungicides that destabilize cell membranes” (2012).
Activity calls are given as the source filed them. No cut-off for these calls is given here. Numbered stars: 1 amine (or outer) side, 2 acyl side, 3 side chain; on linkers, the order of the positions; unused ones are H or OH. Bridge positions count the residues as written; N and C are the ends. Square brackets hold non-standard residues; d marks the D form. Peptide text beside a SMILES is read from it. * marks the point of attachment. Orn(4R-OH,5R-OH) = O=C([C@H](C[C@@H](O)[C@@H](O)N[*:3])N[*:1])[*:2]; hTyr(3S-OH,4S-OH) = N[C@H](C(=O)O)[C@H](O)[C@@H](O)c1ccc(O)cc1; Pro(3S-OH,4S-Me) = C[C@H]1CN[C@H](C(=O)O)[C@H]1O; Palmitoyl = CCCCCCCCCCCCCCCC(=O)*; Hyp = O=C(O)[C@@H]1C[C@@H](O)CN1

Columns and labels:
Saccharomyces cerevisiae [1] = test: Antifungal activity against Saccharomyces cerevisiae MYH 500 assessed as growth inhibition in presence of 30 mM sodium fluoride after 9 hrs; type: functional, organism-based
Procedure, shortened: (§1)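 S. cerevisiae growth in liquid medium with amphotericin B over a concentration series, plus a fixed 30 mM or 80 mM of NaF, KCl or NaCl. Cultures were shaken at 30°C for 9 h.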

Saccharomyces cerevisiae [2] = test: Antifungal activity against Saccharomyces cerevisiae MYH 500 assessed as growth inhibition in presence of 80 mM sodium fluoride after 9 hrs; type: functional, organism-based; procedure, shortened: as §1
Aspergillus nidulans [3] = test: Antifungal activity against Aspergillus nidulans ATCC 38163 assessed as growth inhibition in presence of 10 mM sodium fluoride after 24 hrs; type: functional, organism-based
Saccharomyces cerevisiae [4] = test: Antifungal activity against Saccharomyces cerevisiae MYH 500 assessed as growth inhibition in presence of 30 mM NaCl after 9 hrs; type: functional, organism-based; procedure, shortened: as §1
Saccharomyces cerevisiae [5] = test: Potentiation of fluoride-induced antimicrobial effect against Saccharomyces cerevisiae MYH 500 assessed as increase in growth inhibition at 10 nM in presence of 60 mM sodium fluoride after 48 hrs; type: functional, organism-based
Procedure, shortened: (§2)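 S. cerevisiae growth curves in liquid medium over 48 h. Amphotericin B was tested alone or at a fixed 10 nM or 20 nM with a range of sodium fluoride concentrations. Growth was followed as culture density.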

Neurospora crassa [6] = test: Antifungal activity against Neurospora crassa FGSC 2225 assessed as growth inhibition in presence of 30 mM sodium fluoride after 24 hrs relative to untreated control; type: functional
Procedure, shortened: (§3)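 Filamentous fungus grown in liquid medium tubes with fluoride plus a drug series. Growth was scored visually after 24 h. The endpoint was the lowest concentration tube showing little or no visible growth.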

Aspergillus nidulans [7] = test: Antifungal activity against Aspergillus nidulans ATCC 38163 assessed as growth inhibition in presence of 30 mM sodium fluoride after 24 hrs; type: functional, organism-based
Saccharomyces cerevisiae [8] = test: Antifungal activity against Saccharomyces cerevisiae MYH 500 assessed as growth inhibition in presence of 80 mM NaCl after 9 hrs; type: functional, organism-based; procedure, shortened: as §1
Saccharomyces cerevisiae [9] = test: Potentiation of fluoride-induced antimicrobial effect against Saccharomyces cerevisiae MYH 500 assessed as increase in growth inhibition at 20 nM in presence of 30 to 100 mM sodium fluoride after 48 hrs; type: functional, organism-based; procedure, shortened: as §2
Saccharomyces cerevisiae [10] = test: Potentiation of fluoride-induced antimicrobial effect against Saccharomyces cerevisiae MYH 500 assessed as increase in growth inhibition at 10 nM in presence of 30 to 100 mM sodium fluoride after 48 hrs; type: functional, organism-based; procedure, shortened: as §2
Neurospora crassa [11] = test: Antifungal activity against Neurospora crassa FGSC 2225 assessed as growth inhibition at 300 nM after 24 hrs; type: functional, organism-based
Procedure, shortened: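 N. crassa, a filamentous fungus, was grown in liquid medium with amphotericin B for 24 h. Growth was scored visually in tubes, and the lowest concentration showing little or no visible growth was noted.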

Neurospora crassa [12] = test: Antifungal activity against Neurospora crassa FGSC 2225 assessed as growth inhibition in presence of 10 mM sodium fluoride after 24 hrs relative to untreated control; type: functional; procedure, shortened: as §3
Saccharomyces cerevisiae [13] = test: Antifungal activity against Saccharomyces cerevisiae MYH 500 assessed as growth inhibition in presence of 30 mM sodium fluoride after 48 hrs relative to untreated control; type: functional
Saccharomyces cerevisiae [14] = test: Antifungal activity against Saccharomyces cerevisiae MYH 500 assessed as growth inhibition in presence of 80 mM Kcl after 9 hrs; type: functional, organism-based; procedure, shortened: as §1
Saccharomyces cerevisiae [15] = test: Antifungal activity against Saccharomyces cerevisiae MYH 500 assessed as growth inhibition at 300 nM after 48 hrs; type: functional, organism-based; procedure, shortened: as §2
Saccharomyces cerevisiae [16] = test: Antifungal activity against Saccharomyces cerevisiae MYH 500 at 30 to 70 nM after 48 hrs; type: functional, organism-based; procedure, shortened: as §2
Saccharomyces cerevisiae [17] = test: Antifungal activity against Saccharomyces cerevisiae MYH 500 assessed as growth inhibition in presence of 30 mM Kcl after 9 hrs; type: functional, organism-based; procedure, shortened: as §1
Saccharomyces cerevisiae [18] = test: Antifungal activity against Saccharomyces cerevisiae MYH 500 assessed as growth inhibition in presence of 80 mM sodium fluoride after 48 hrs relative to untreated control; type: functional
Saccharomyces cerevisiae [19] = test: Antifungal activity against Saccharomyces cerevisiae MYH 500 at 10 nM after 48 hrs; type: functional, organism-based; procedure, shortened: as §2
Saccharomyces cerevisiae [20] = test: Antifungal activity against Saccharomyces cerevisiae MYH 500 assessed as growth inhibition at 3 mM in presence of 30 mM sodium fluoride after 24 hrs relative to untreated control; type: functional, organism-based
Saccharomyces cerevisiae [21] = test: Antifungal activity against Saccharomyces cerevisiae MYH 500 assessed as growth inhibition at 3 mM after 48 hrs; type: functional, organism-based
Saccharomyces cerevisiae [22] = test: Antifungal activity against Saccharomyces cerevisiae MYH 500 assessed as growth inhibition at 3 mM in presence of 30 mM sodium fluoride after 48 hrs relative to untreated control; type: functional

`CN(C/C=C/C#CC(C)(C)C)Cc1cccc2ccccc12` was tested. Which “growth inhibition (GI)” value (Saccharomyces cerevisiae [1]) did it give?
The value was “inactive”.

And the “growth inhibition (GI)” value (Saccharomyces cerevisiae [2])?
Its value is “inactive”.

With `C[C@@H]1[C@H](O)[C@@H](C)/C=C/C=C/C=C/C=C/C=C/C=C/C=C/[C@H](O[C@@H]2O[C@H](C)[C@@H](O)[C@H](N)[C@@H]2O)C[C@@H]2O[C@](O)(C[C@@H](O)C[C@@H](O)[C@H](O)CC[C@@H](O)C[C@@H](O)CC(=O)O[C@H]1C)C[C@H](O)[C@H]2C(=O)O` [AMPHOTERICIN B] as the compound, how does the “growth inhibition (GI)” value (Aspergillus nidulans [3]) read?
The value was “Active”.

And the “growth inhibition (GI)” value (Saccharomyces cerevisiae [4])?
The value was “Active”.

What about the “growth inhibition (GI)” value (Saccharomyces cerevisiae [5]) of the same compound?
Its value is “Active”.

What about the “fold change (FC)” value (Neurospora crassa [6]) of the same compound?
The value was 10.

What about the “growth inhibition (GI)” value (Aspergillus nidulans [7]) of the same compound?
Its value is “Active”.

What about the “growth inhibition (GI)” value (Saccharomyces cerevisiae [8]) of the same compound?
Its value is “Active”.

And the “growth inhibition (GI)” value (Saccharomyces cerevisiae [9])?
The value was “Active”.

And the “growth inhibition (GI)” value (Saccharomyces cerevisiae [10])?
Its value is “Active”.

What about the “growth inhibition (GI)” value (Neurospora crassa [11]) of the same compound?
Its value is “inactive”.

And the “fold change (FC)” value (Neurospora crassa [12])?
Its value is 4.

And the “fold change (FC)” value (Saccharomyces cerevisiae [13])?
The value was 10.

What about the “growth inhibition (GI)” value (Saccharomyces cerevisiae [14]) of the same compound?
The value was “Active”.

And the “growth inhibition (GI)” value (Saccharomyces cerevisiae [15])?
Its value is “Active”.

What about the Activity (Saccharomyces cerevisiae [16]) of the same compound?
The Activity was “inactive”.

What about the “growth inhibition (GI)” value (Saccharomyces cerevisiae [17]) of the same compound?
Its value is “Active”.

And the “fold change (FC)” value (Saccharomyces cerevisiae [18])?
The value was 30.

What about the Activity (Saccharomyces cerevisiae [19]) of the same compound?
Its Activity is “inactive”.

How did the “growth inhibition (GI)” value (Saccharomyces cerevisiae [1]) turn out when NYSTATIN was run?
The value was “Active”.

And the “growth inhibition (GI)” value (Saccharomyces cerevisiae [2])?
Its value is “Active”.

For `N=C(N)NCCC[C@@H]1NC(=O)[C@H](CCCNC(=N)N)NC(=O)[C@H](CCCNC(=N)N)NC(=O)[C@H](CCCNC(=N)N)NC(=O)[C@H](CCCNC(=N)N)NC(=O)[C@H](CCCNC(=N)N)NC(=O)[C@H](CCCNC(=N)N)NC1=O` [NOVEXATIN], which “growth inhibition (GI)” value (Saccharomyces cerevisiae [20]) is on record?
Its value is “Active”.

And the “growth inhibition (GI)” value (Saccharomyces cerevisiae [21])?
The value was “Active”.

And the “fold change (FC)” value (Saccharomyces cerevisiae [22])?
Its value is >3.

For `CCCCCCCCCCCCCCCC(=O)N[C@H]1C[C@@H](O)[C@@H](O)NC(=O)[C@@H]2[C@@H](O)[C@@H](C)CN2C(=O)[C@H]([C@@H](C)O)NC(=O)[C@H]([C@H](O)[C@@H](O)c2ccc(O)cc2)NC(=O)[C@@H]2C[C@@H](O)CN2C(=O)[C@H]([C@@H](C)O)NC1=O` (Palmitoyl-[Orn(4R-OH,5R-OH)]T[Hyp][hTyr(3S-OH,4S-OH)]T[Pro(3S-OH,4S-Me)]; lactam 1-C), which “growth inhibition (GI)” value (Saccharomyces cerevisiae [1]) is on record?
Its value is “inactive”.

What does the source list for `CCC(C)n1ncn(-c2ccc(N3CCN(c4ccc(OCC5COC(Cn6cncn6)(c6ccc(Cl)cc6Cl)O5)cc4)CC3)cc2)c1=O` (centres undefined)?
growth inhibition (GI) (Saccharomyces cerevisiae [1]): inactive; growth inhibition (GI) (Saccharomyces cerevisiae [2]): inactive

Which “growth inhibition (GI)” value (Saccharomyces cerevisiae [1]) does the source give for `Cc1cccc(N(C)C(=S)Oc2ccc3ccccc3c2)c1` here?
Its value is “inactive”.

And the “growth inhibition (GI)” value (Saccharomyces cerevisiae [2])?
Its value is “inactive”.
